According to ChEMBL document CHEMBL1125814, “Folic acid analogues lacking the 2-carbon are substrates for folylpolyglutamate synthetase and inhibit cell growth” (J Med Chem, 1991):

Key:
[1] = Ratio of relative Vmax to that of Km values.; type: ADME
[2] = Relative maximal velocity (Vmax) as folylpolyglutamate synthetase substrate of the compound.; type: ADME
L1210 = assay: Compound was tested for inhibition of L1210 cell growth.; type: functional, cell-based; details: Mus musculus
Method in brief: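 Exponentially growing L1210 mouse leukemia cells seeded at (2.0–2.5) × 10^4/mL in RPMI-1640 with 10% dialyzed fetal bovine serum. Compound added in phosphate-buffered saline. Incubated 72 h at 37 °C, 5% CO2, humidified. Cells counted with a Coulter counter. IC50 taken from 1 or 2 experiments.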

Row | Ratio [1] | Relative Vmax [2] | IC50 (L1210) [µM] | Structure (SMILES)
1 | 0.9 | 0.99 |  | CN(Cc1cnc2nc(N)nc(N)c2n1)c1ccc(C(=O)N[C@@H](CCC(=O)O)C(=O)O)cc1 [METHOTREXATE]
2 | 1 | 1 |  | Nc1nc2ncc(CNc3ccc(C(=O)N[C@@H](CCC(=O)O)C(=O)O)cc3)nc2c(=O)[nH]1 [FOLIC ACID]
3 | 1.52 | 0.99 | 5.5 | NC(=O)c1nc(CNc2ccc(C(=O)NC(CCC(=O)O)C(=O)O)cc2)cnc1N (stereo not given)
4 | 2.6 | 1.84 | 85 | NC(=O)c1nc(CN(C=O)c2ccc(C(=O)NC(CCC(=O)O)C(=O)O)cc2)cnc1N (stereo not given)
5 | 0.7 | 1.06 | 217 | N#Cc1nc(CNc2ccc(C(=O)NC(CCC(=O)O)C(=O)O)cc2)cnc1N (stereo not given)

Row | Structure (SMILES) | Ratio [1] | Relative Vmax [2] | IC50 (L1210) [µM]
6 | Nc1nc(N)c2nc(CNc3ccc(C(=O)N[C@@H](CCC(=O)O)C(=O)O)cc3)cnc2n1 [AMINOPTERIN] | 10.1 | 1.59 | 
